# Published values pooled from the literature.
# Target: Serine/threonine-protein kinase WNK4 (WNK4, Homo sapiens, UniProt Q96J92)
Structure (SMILES),assay,conditions,remaining binding [%]
c1cnn2ncc(-c3ccnc(N4CCC45COC5)n3)c2c1,binding,1 µM,64
O=C(Nc1ccc(Oc2ccc(F)cc2)cc1)N1CCc2ncccc2[C@H]1c1ccc(F)cc1,"cell-free assay, competition with immobilised ligand",1 µM,85
O=C(Nc1c[nH]nc1C(=O)NC1CCNCC1)c1cc(F)cc(F)c1,"binding, competition with immobilised ligand",1 µM,100
CC1CCCN1c1nccc(-c2cnn3ncccc23)n1 (centres unmarked),binding,1 µM,100
CC(=O)N1CCC(c2ccc(C(=O)NC(=N)N)cc2C(F)(F)F)CC1,"cell-free assay, competition with immobilised ligand",1 µM,100
CN(CCCC(F)(F)F)c1nccc(-c2cnn3ncccc23)n1,binding,1 µM,91
CC1=C(C#N)[C@@H](c2ccc3[nH]nc(C)c3c2)C(C#N)=C(c2ccc(Cl)cc2)N1,"cell-free assay, competition with immobilised ligand",1 µM,100
N[C@H]1CCN(c2nccc(-c3cnn4ncccc34)n2)C1,binding,1 µM,84
O=C(c1ccc(Nc2ncc(Cl)c(-c3cc4ccccc4s3)n2)cc1)N1CCC(N2CCCC2)CC1,"binding, competition with immobilised ligand",1 µM,86
CCCCN(CCCC)C(=O)CN1C[C@H](c2cc(OC)c3c(c2)OCO3)[C@@H](C(=O)O)[C@@H]1CC(C)(C)CCC,"cell-free assay, competition with immobilised ligand",1 µM,97.9
CNC(=O)[C@@H]1CC[C@@H](n2c(-c3ccc4cnccc4c3)nc3ccc(C(=O)NCc4cccc(C(N)=O)c4)cc32)C1,"binding, competition with immobilised ligand",1 µM,100
CSc1cccnc1N1CCN(Cc2nc3ccccc3[nH]2)CC1,"cell-free assay, competition with immobilised ligand",1 µM,91
O=C(c1ccc(Nc2nccc(-c3cc4ccccc4s3)n2)cc1)N1CCC(N2CCCC2)CC1,"binding, competition with immobilised ligand",1 µM,92
COc1cnc(Nc2cccc(S(N)(=O)=O)c2)nc1N1CCN(c2ccccc2)C(=O)C1,"binding, competition with immobilised ligand",1 µM,89
F[C@@H]1CCN(c2nccc(-c3cnn4ncccc34)n2)C1,binding,1 µM,91
C[C@@H](c1ccc(-n2cnc3c(N)ncnc32)cc1)N1CCc2nn(C)c(Cc3ccccc3)c2C1=O,"binding, competition with immobilised ligand",0.1 µM,75
NS(=O)(=O)c1cc(NC(=O)C2(c3ccccc3Cl)CC2)ccc1Oc1cccc(Cl)c1,"cell-free assay, competition with immobilised ligand",1 µM,81
C[C@H]1CCN(c2nccc(-c3cnn4ncccc34)n2)C1,binding,1 µM,79
O=C(NCCCN1CCOCC1)c1ccc(Nc2nccc(-c3cc4ccccc4s3)n2)cc1,"binding, competition with immobilised ligand",1 µM,71
COc1ncc2cc3ccccc3nc2c1C#N,"cell-free assay, competition with immobilised ligand",5 µM,80
